Test results from ChEMBL document CHEMBL3860039, “Structure-Activity Relationship and Signaling of New Chimeric CXCR4 Agonists” (J Med Chem, 2016).

Experiments:
Format in all cases: cell-based
[1] = biological target: T1, C-X-C chemokine receptor type 4 (Homo sapiens, UniProt P61073); experiment: Displacement of [125I]-CXCL12 from HA-tagged human recombinant CXCR4 expressed in HEK293 cells incubated for 1 hr by gamma-radiation counting analysis
[2] = biological target: T1, C-X-C chemokine receptor type 4; experiment: Agonist activity at HA-tagged human CXCR4 receptor expressed in HEK293 cells co-transfected with Galphai1-91-RlucII, Gbeta1, and GFP10-G-gamma1 incubated for 7 mins by Galpha1 protein activation-based BRET assay
In short: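 HEK293 cells (3 × 10^6 per 100 mm dish) co-transfected via polyethylenimine with HA-hCXCR4 plus Gαi1-91-RlucII, Gβ1, GFP10-Gγ1; replated at 24 h, 100 000 cells/well. At 48 h, washed in HBSS/0.1% BSA, exposed to ligand 10−12 to 10−5 M for 7 min, then coelenterazine-400A 5 μM final; BRET2 515/400 nm ratio. EC50 (Gαi dissociation) and Emax from three experiments in triplicate.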

[3] = biological target: T1, C-X-C chemokine receptor type 4; experiment: Agonist activity at CXCR4 in human REH cells assessed as induction of chemotaxis incubated for 3 hrs by transwell migration assay
In short: (§1)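 REH acute lymphoblastic B-cell leukaemia cells washed in RPMI; 100 000 cells in RPMI + 0.2% BSA seeded on top of 5 μm pore polycarbonate transwell, peptide dilutions in same medium in bottom chamber; 3 h, 37 °C, 5% CO2. Migrated cells in lower chamber counted by automated counter, expressed as % of seeded cells; peak = concentration giving maximal migration. Three experiments in triplicate.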

[4] = biological target: T1, C-X-C chemokine receptor type 4; experiment: Agonist activity at CXCR4 in human REH cells assessed as optimal concentration causing maximum induction of chemotaxis incubated for 3 hrs by transwell migration assay; in short: as §1

T1 sequence (P61073 whole entry): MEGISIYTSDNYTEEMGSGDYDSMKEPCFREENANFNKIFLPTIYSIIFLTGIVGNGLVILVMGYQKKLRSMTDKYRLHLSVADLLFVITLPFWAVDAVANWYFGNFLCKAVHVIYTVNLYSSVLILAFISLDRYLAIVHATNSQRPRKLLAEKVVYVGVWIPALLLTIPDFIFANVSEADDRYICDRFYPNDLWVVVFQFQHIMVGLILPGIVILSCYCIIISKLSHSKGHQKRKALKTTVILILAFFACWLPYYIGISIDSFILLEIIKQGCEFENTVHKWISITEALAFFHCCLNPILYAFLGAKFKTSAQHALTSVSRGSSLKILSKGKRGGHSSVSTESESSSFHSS

| IC50 [1] [µM] | EC50 [2] [µM] | Emax [2] [%] | %max [3] [%] | Activity [4] [nM] | SMILES |
| --- | --- | --- | --- | --- | --- |
| 0.368 | 0.144 | 19 | 11.4 | 10000 | CC(C)C[C@H](NC(=O)[C@H](CO)NC(=O)[C@@H](NC(=O)[C@@H]1CCCN1C(=O)[C@@H](N)CCCCN)C(C)C)C(=O)N[C@@H](C)C(=O)N[C@@H](Cc1ccc(O)cc1)C(=O)N[C@@H](CCCNC(=N)N)C(=O)N[C@@H](CO)C(=O)N[C@@H](C)C(=O)NCCCC[C@H](NC(=O)[C@@H]1CSSC[C@H](NC(=O)[C@H](Cc2ccc3ccccc3c2)NC(=O)[C@H](CCCNC(=N)N)NC(=O)[C@@H](N)CCCNC(=N)N)C(=O)N[C@@H](Cc2ccc(O)cc2)C(=O)N[C@@H](CCCNC(=N)N)C(=O)N[C@@H](CCCCN)C(=O)N[C@H](CCCCN)C(=O)N2CCC[C@H]2C(=O)N[C@@H](Cc2ccc(O)cc2)C(=O)N[C@@H](CCCNC(=N)N)C(=O)N[C@@H](CCCNC(=N)N)C(=O)N1)C(=O)O |
| 0.094 | 0.083 | 33 | 27 | 10 | CC(C)C[C@H](NC(=O)[C@H](CO)NC(=O)[C@@H](NC(=O)[C@@H]1CCCN1C(=O)[C@@H](N)CCCCN)C(C)C)C(=O)N[C@@H](CO)C(=O)N[C@@H](Cc1ccc(N)cc1)C(=O)N[C@@H](CCCNC(=N)N)C(=O)N[C@@H](CO)C(=O)N[C@@H](C)C(=O)NCCCC[C@H](NC(=O)[C@@H]1CSSC[C@H](NC(=O)[C@H](Cc2ccc3ccccc3c2)NC(=O)[C@H](CCCNC(=N)N)NC(=O)[C@@H](N)CCCNC(=N)N)C(=O)N[C@@H](Cc2ccc(O)cc2)C(=O)N[C@@H](CCCNC(=N)N)C(=O)N[C@@H](CCCCN)C(=O)N[C@H](CCCCN)C(=O)N2CCC[C@H]2C(=O)N[C@@H](Cc2ccc(O)cc2)C(=O)N[C@@H](CCCNC(=N)N)C(=O)N[C@@H](CCCNC(=N)N)C(=O)N1)C(=O)O |
| 0.064 | 0.152 | 43 | 47 | 10 | CC(C)C[C@H](NC(=O)[C@H](CO)NC(=O)[C@H](Cc1ccc2ccccc2c1)NC(=O)[C@@H]1CCCN1C(=O)[C@@H](N)CCCCN)C(=O)N[C@@H](CO)C(=O)N[C@@H](Cc1ccc(O)cc1)C(=O)N[C@@H](CCCNC(=N)N)C(=O)N[C@@H](CO)C(=O)N[C@@H](C)C(=O)NCCCC[C@H](NC(=O)[C@@H]1CSSC[C@H](NC(=O)[C@H](Cc2ccc3ccccc3c2)NC(=O)[C@H](CCCNC(=N)N)NC(=O)[C@@H](N)CCCNC(=N)N)C(=O)N[C@@H](Cc2ccc(O)cc2)C(=O)N[C@@H](CCCNC(=N)N)C(=O)N[C@@H](CCCCN)C(=O)N[C@H](CCCCN)C(=O)N2CCC[C@H]2C(=O)N[C@@H](Cc2ccc(O)cc2)C(=O)N[C@@H](CCCNC(=N)N)C(=O)N[C@@H](CCCNC(=N)N)C(=O)N1)C(=O)O |
| 0.09 | 0.074 | 47 | 45 | 100 | CC(C)C[C@H](NC(=O)[C@H](CO)NC(=O)[C@H](Cc1cc2cccc3ccc4cccc1c4c32)NC(=O)[C@@H]1CCCN1C(=O)[C@@H](N)CCCCN)C(=O)N[C@@H](CO)C(=O)N[C@@H](Cc1ccc(O)cc1)C(=O)N[C@@H](CCCNC(=N)N)C(=O)N[C@@H](CO)C(=O)N[C@@H](C)C(=O)NCCCC[C@H](NC(=O)[C@@H]1CSSC[C@H](NC(=O)[C@H](Cc2ccc3ccccc3c2)NC(=O)[C@H](CCCNC(=N)N)NC(=O)[C@@H](N)CCCNC(=N)N)C(=O)N[C@@H](Cc2ccc(O)cc2)C(=O)N[C@@H](CCCNC(=N)N)C(=O)N[C@@H](CCCCN)C(=O)N[C@H](CCCCN)C(=O)N2CCC[C@H]2C(=O)N[C@@H](Cc2ccc(O)cc2)C(=O)N[C@@H](CCCNC(=N)N)C(=O)N[C@@H](CCCNC(=N)N)C(=O)N1)C(=O)O |
| 0.073 | 0.094 | 59 | 51 | 100 | CC(C)C[C@H](NC(=O)[C@H](CO)NC(=O)[C@@H](NC(=O)[C@@H]1CCCN1C(=O)[C@@H](N)CCCCN)C(C)C)C(=O)N[C@@H](CO)C(=O)N[C@@H](Cc1ccc(I)cc1)C(=O)N[C@@H](CCCNC(=N)N)C(=O)N[C@@H](CO)C(=O)N[C@@H](C)C(=O)NCCCC[C@H](NC(=O)[C@@H]1CSSC[C@H](NC(=O)[C@H](Cc2ccc3ccccc3c2)NC(=O)[C@H](CCCNC(=N)N)NC(=O)[C@@H](N)CCCNC(=N)N)C(=O)N[C@@H](Cc2ccc(O)cc2)C(=O)N[C@@H](CCCNC(=N)N)C(=O)N[C@@H](CCCCN)C(=O)N[C@H](CCCCN)C(=O)N2CCC[C@H]2C(=O)N[C@@H](Cc2ccc(O)cc2)C(=O)N[C@@H](CCCNC(=N)N)C(=O)N[C@@H](CCCNC(=N)N)C(=O)N1)C(=O)O |
| 0.084 | 0.015 | 36 | 21 | 100 | CC(C)C[C@H](NC(=O)[C@H](CO)NC(=O)[C@@H](NC(=O)[C@@H]1CCCN1C(=O)[C@@H](N)CCCCN)C(C)(C)C)C(=O)N[C@@H](CO)C(=O)N[C@@H](Cc1ccc(O)cc1)C(=O)N[C@@H](CCCNC(=N)N)C(=O)N[C@@H](CO)C(=O)N[C@@H](C)C(=O)NCCCC[C@H](NC(=O)[C@@H]1CSSC[C@H](NC(=O)[C@H](Cc2ccc3ccccc3c2)NC(=O)[C@H](CCCNC(=N)N)NC(=O)[C@@H](N)CCCNC(=N)N)C(=O)N[C@@H](Cc2ccc(O)cc2)C(=O)N[C@@H](CCCNC(=N)N)C(=O)N[C@@H](CCCCN)C(=O)N[C@H](CCCCN)C(=O)N2CCC[C@H]2C(=O)N[C@@H](Cc2ccc(O)cc2)C(=O)N[C@@H](CCCNC(=N)N)C(=O)N[C@@H](CCCNC(=N)N)C(=O)N1)C(=O)O |
| 0.102 | 0.138 | 79 | 76 | 100 | CC(C)C[C@H](NC(=O)[C@H](CO)NC(=O)[C@@H](NC(=O)[C@@H]1CCCN1C(=O)[C@@H](N)CCCCN)C(C)C)C(=O)N[C@@H](CO)C(=O)N[C@@H](Cc1ccc(OCc2ccccc2)cc1)C(=O)N[C@@H](CCCNC(=N)N)C(=O)N[C@@H](CO)C(=O)N[C@@H](C)C(=O)NCCCC[C@H](NC(=O)[C@@H]1CSSC[C@H](NC(=O)[C@H](Cc2ccc3ccccc3c2)NC(=O)[C@H](CCCNC(=N)N)NC(=O)[C@@H](N)CCCNC(=N)N)C(=O)N[C@@H](Cc2ccc(O)cc2)C(=O)N[C@@H](CCCNC(=N)N)C(=O)N[C@@H](CCCCN)C(=O)N[C@H](CCCCN)C(=O)N2CCC[C@H]2C(=O)N[C@@H](Cc2ccc(O)cc2)C(=O)N[C@@H](CCCNC(=N)N)C(=O)N[C@@H](CCCNC(=N)N)C(=O)N1)C(=O)O |
| 0.059 | 0.052 | 75 | 72 | 10 | CC(C)C[C@H](NC(=O)[C@H](CO)NC(=O)[C@H](Cc1ccc(C(=O)c2ccccc2)cc1)NC(=O)[C@@H]1CCCN1C(=O)[C@@H](N)CCCCN)C(=O)N[C@@H](CO)C(=O)N[C@@H](Cc1ccc(O)cc1)C(=O)N[C@@H](CCCNC(=N)N)C(=O)N[C@@H](CO)C(=O)N[C@@H](C)C(=O)NCCCC[C@H](NC(=O)[C@@H]1CSSC[C@H](NC(=O)[C@H](Cc2ccc3ccccc3c2)NC(=O)[C@H](CCCNC(=N)N)NC(=O)[C@@H](N)CCCNC(=N)N)C(=O)N[C@@H](Cc2ccc(O)cc2)C(=O)N[C@@H](CCCNC(=N)N)C(=O)N[C@@H](CCCCN)C(=O)N[C@H](CCCCN)C(=O)N2CCC[C@H]2C(=O)N[C@@H](Cc2ccc(O)cc2)C(=O)N[C@@H](CCCNC(=N)N)C(=O)N[C@@H](CCCNC(=N)N)C(=O)N1)C(=O)O |
